# This is a sample that favours compounds with a hit; in the whole collection about 2.3% have one here.
# TROY signal inh: inhibitors of TROY-driven NF-kB signaling, primary screen, Q293 LMP1-TROYcd cells, NF-kB luciferase, uHTS; hit rate 0.98% among 360,000; Q293 LMP1-TROYcd NF-kB luciferase reporter, 4 h; inhibition, % at 10 µM;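 active = compounds whose plate-normalised and pattern-corrected inhibition of the luciferase reporter signal at the single screening dose is 50% or more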
# FN deposit inh: inhibitors of fibronectin matrix deposition, primary screen, AH1F cells, Alexa488-fibronectin fluorescence, plate reader. AH1F fibroblasts, overnight. inhibition, % at 12.6 µM. hit rate 0.086% among 350,000;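 active = mean inhibition across replicates of 30% or more, regardless of how many single replicates reach that level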;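 note: positive control wells lacked labelled fibronectin entirely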
#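 Material: AH1F fibroblast monolayer depositing Alexa488-labelled fibronectin into matrix | Input: 10000 AH1F cells/well | Medium: DMEM plus 2% serum, read in PBS | Reagent: Alexa488-fibronectin, 24 nM final in well | Compound dosing: One dose per compound, pinned | Schedule: 1 h adhesion, overnight exposure | Measured by: Fluorescence at 485 nm excitation, 525 nm emission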
# LGR2 inh: inhibitors of bursicon-induced LGR2 CRE-luciferase signal, primary screen, cell-based, HEK293, CRE-luciferase reporter, bursicon stimulation. inhibition, % at 9.99 µM. AID 720647, 2013. Drosophila bursicon receptor LGR2 (rickets). bursicon-stimulated, 4 h. hit rate 0.35% among 380,000;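 active = drop in luminescence signal, shown as inhibition above about 50% in the replicate tests, limit read from the data, passing the limit was not always enough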;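 note: agonist challenge used bursicon conditioned medium at about half maximal strength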
# TWEAK Fn14 block: inhibitors of TWEAK-Fn14 signaling, primary screen, luciferase reporter cells, uHTS | TWEAK-stimulated Fn14 reporter cells, luciferase luminescence, 8 h | inhibition, % at 10 µM | hit rate 2% among 360,000; in the data active = inhibition above about 50%
# Xi reactivation: activators of inactive X chromosome reactivation, primary screen, imaging, XiGFP fibroblasts, GFP high-content imaging, set 2; XiGFP mouse fibroblasts, % GFP-positive cells imaging, 3 d; cells co-treated with 5-aza-dC sensitizer; scaled so ellipticine positive control = 100%; activation, % at 7.58 µM; hit rate 0.055% among 360,000; AID 743238, 2013;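 active = mean normalized replicate activation at least 10% and every replicate at or above 10%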;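 note: 0% = median of on-plate neutral control wells and 100% = ellipticine 6 µM median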
#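 Material: XiGFP fibroblasts, SV40-immortalized; Buffer or medium: DMEM containing 5-aza-dC; Compound dosing: single point; Times: 3 days compound exposure.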
# EWS-Fli inh: EWS/Fli-driven NR0B1 reporter inhibitors, primary screen, A673 cells, NR0B1 luciferase, luminescence, MLPCN library; viability-normalised; inhibition, % at 12.6 µM; hit rate 0.67% among 350,000;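 active = mean inhibition of at least 50% after viability correction, with every replicate also passing that limit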;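 note: firefly luciferase signal divided by Alamar Blue viability fluorescence both relative to DMSO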
# * hit, by the source's call; ? = inconclusive; · = not tested or not shown.
SMILES,TROY signal inh,FN deposit inh,LGR2 inh,TWEAK Fn14 block,Xi reactivation,EWS-Fli inh
CCCCN1C(C)=CC(=C2C(=O)c3ccccc3C2=O)C=C1C,60*,·,60*,53*,0,-51
CC(C)C(=O)NC(c1ccco1)c1ccc2cccnc2c1O (stereo unspecified),11,·,?,7,·,·
C/C(=N/OC(=O)c1ccc(C)cc1)c1cccs1,62*,·,·,29,·,·
CCCCOC(=O)C1C2C=C[C@]3(CN(CCCOC)C(=O)[C@H]13)O2 (stereo partly specified),0,·,·,2,·,·
CCn1cc(C(=O)NCc2cccc(F)c2)c(=O)c2cc(F)c(N3CCN(C(=O)c4ccco4)CC3)cc21,42,·,·,52*,·,·
OC(c1ccccc1)(c1ccccc1)C1CCN(CCCOc2ccc(F)cc2)CC1,-7,0,17,21,4,4
C[C@H](CO)N1C[C@H](C)[C@H](CN(C)S(=O)(=O)c2cn(C)cn2)Oc2ncc(C3=CCCC3)cc2C1=O,·,1,-6,·,0,1
Cc1cccc(Nc2nc(NCc3ccco3)c3ccccc3n2)c1,30,5,·,86*,0,9
CC(C)NC(=O)N(C)C[C@@H]1Oc2ccc(NS(C)(=O)=O)cc2C(=O)N(C)C[C@H]1C,·,-17,·,·,0,·
CN1CCN(C(=O)c2ccccc2N(Cc2ccccc2)S(=O)(=O)c2ccccc2)CC1,11,·,18,-4,·,21
OC[C@H]1[C@@H](c2ccc(C3=CCCC3)cc2)[C@H]2CN(CCC(F)(F)F)CCCCN21,·,·,·,·,·,6
COc1ccc(C(=O)Nc2nnc(SCC(=O)NCc3ccco3)s2)c(OC)c1,43,·,?,75*,0,·
O=C1CCCCCCCN1Cc1ccccc1,0,11,8,17,0,5
CN1/C(=C/C=C(C#N)C#N)C(C)(C)c2ccccc21,9,-71,·,-9,25*,-17
O=C(O)c1ccc(Nc2cc(Cl)c3nonc3c2[N+](=O)[O-])cc1,16,14,5,7,0,-3
CCCCn1c(=O)[nH]c(=O)c2c1nc(CN1C(=O)c3ccccc3S1(=O)=O)n2CCC,12,·,·,9,·,·
Cc1ccc(N=Nc2ccc3ccccc3c2O)cc1,78*,1,30,95*,0,55*
N=C1SCC(=O)N1c1ncc(Cc2ccc(F)cc2)s1,33,-1,-3,103*,0,23
c1ccc2c(c1)cnc1ccccc12,1,-10,-6,7,0,-8
COc1ccc2c3c([nH]c2c1)[C@@H](CO)N(Cc1ccccc1)CC31CN(CC2CC2)C1,·,·,·,·,0,·
Cc1cc(C(=O)CSc2nc3ccccc3c(=O)[nH]2)c(C)n1CC1CCCO1 (stereo unspecified),42,-9,-27,60*,1,-52
O=C(C[C@@H]1C[C@@H]2c3cc(NC(=O)NC4CCCC4)ccc3O[C@@H]2[C@H](CO)O1)NCc1cc(F)ccc1F,·,-12,·,·,0,·
Cc1ccc(S(=O)(=O)Nc2ccc3c(c2)CC(=O)N([C@H](C)CO)C[C@H](C)[C@@H](CN(C)Cc2ccc(Cl)c(Cl)c2)O3)cc1,·,-4,14,·,1,10
COc1ccc(C[C@@H]2CCn3cc(nn3)COC[C@H](CC(C)C)NC2=O)cc1,·,-1,4,·,0,0
COc1ccc(-n2c(N)c(C(=O)NCc3ccco3)c3nc4ccccc4nc32)cc1,30,·,·,66*,·,·
SMILES,TROY signal inh,FN deposit inh,LGR2 inh,TWEAK Fn14 block,Xi reactivation,EWS-Fli inh
CC(C)(C)c1ccc(C(=O)NCCOc2ccccc2F)cc1,75*,-1,67*,95*,0,75*
CCS(=O)(=O)Nc1cccc(-c2nc3cccnc3s2)c1,-11,-3,-37,23,0,-72
CC(C)(C)C(=O)Nc1cc2nn(-c3ccccc3)nc2cc1Cl,91*,·,·,108*,·,·
Cc1nc(-c2ccc(NC(=O)c3ccco3)cc2)cs1,50*,-3,93*,97*,0,84*
Cc1ccc(C(=O)NCCn2cc(SCC(=O)Nc3cc(C)on3)c3ccccc32)cc1,73*,-2,2,84*,0,-23
O=C(Nc1cnn(C23CC4CC(CC(C4)C2)C3)c1)c1cnn2c(C(F)(F)F)cc(-c3ccco3)nc12,81*,·,79*,96*,·,7
CC(C)c1cn(CC[C@@H]2CC[C@H](NC(=O)C3CCOCC3)[C@H](CO)O2)nn1,·,·,-10,·,5,·
Cc1nnc(NC(=O)c2nc(S(=O)(=O)Cc3ccccc3)ncc2Cl)s1,-2,7,-29,91*,0,58*
S=C(N/N=C/c1ccc2ncccc2c1)Nc1cccnc1,40,17,?,56*,0,41
O=C(CN1C(=O)c2ccccc2S1(=O)=O)c1ccc(F)c(F)c1,72*,·,65*,91*,0,35
CCCCCCSc1ccc([C@@H]2[C@H]3C(=O)N(C)C(=O)[C@H]3[C@]3(C(=O)OC)CCCCN23)cc1OC,-28,31*,·,-15,0,6
C[C@H](CO)N1C[C@H](C)[C@H](CN(C)CC2CC2)OCCCC[C@H](C)Oc2ccc(NS(=O)(=O)c3ccc(Cl)cc3)cc2C1=O,·,·,13,·,0,-106
CN1C(=O)c2cc(NC(=O)c3cccc(F)c3)ccc2OC[C@H]2O[C@H](CC(=O)N3CCc4ccccc4C3)CC[C@H]21,·,12,-4,·,0,3
COc1ccc(C=O)cc1OS(=O)(=O)c1ccc(NC(C)=O)cc1,5,1,-4,25,1,6
COc1ccc(C(=O)N/N=C\c2coc3ccc(C)cc3c2=O)cc1,18,-1,23,54*,0,3
CN1C(=O)c2cc(NC(=O)c3ccc(F)cc3)ccc2OC[C@@H]2O[C@@H](CC(=O)NCC3CCCCC3)CC[C@H]21,·,-3,0,·,0,8
CCCC(C)C(=O)N(Cc1ccccc1)c1ccccn1 (stereo unspecified),0,·,·,61*,·,·
CCc1cc2c(=O)c(-c3cscn3)coc2c(CN(C)C)c1O,66*,·,-12,-63,·,·
Cc1cc(O)c(CN(C)C)c2c1C(=O)/C(=C/c1ccco1)O2,9,-5,8,5,0,-7
O=C1C2Sc3[nH]c(=O)sc3C(c3ccccc3)C2C(=O)N1c1ccccc1 (stereo unspecified),-6,·,-9,89*,·,·

# Screening results (PubChem BioAssay)
